Data as given in ChEMBL document CHEMBL5058577, “EUbOPEN Chemogenomics Library 2 (Multiplex)” (2022).

System: HEK-293T
Experiment: Multiplex assay against HEK293T
Assay type: toxicity, cell-based
Settings: human
Outline: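 Cells stained live at seeding with Hoechst33342, BioTracker Green Microtubule Cytoskeleton Dye, MitoTracker Red and Annexin V Alexa Fluor 680 were imaged on a CQ1 microscope at 37°C and 5% CO2 after compound addition. Their classification by CellPathfinder machine-learning gating ran from Hoechst high-intensity objects versus normal cells, to healthy, pyknosed or fragmented nuclei among normal cells, to mitotic or apoptotic among pyknosed cells. Tubulin, mitochondrial-mass and membrane-permeability phenotypes are per cents of healthy-nucleus cells.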

[1] = 12 h, 1 µM, compound concentration 1 uM, replicate 1
[2] = 12 h, 1 µM, compound concentration 1 uM, replicate 2
[3] = 12 h, 10 µM, compound concentration 10 uM, replicate 1
[4] = 12 h, 10 µM, compound concentration 10 uM, replicate 2
[5] = 24 h, 1 µM, compound concentration 1 uM, replicate 1
[6] = 24 h, 1 µM, compound concentration 1 uM, replicate 2
[7] = 24 h, 10 µM, compound concentration 10 uM, replicate 1
[8] = 24 h, 10 µM, compound concentration 10 uM, replicate 2
[9] = 48 h, 1 µM, compound concentration 1 uM, replicate 1
[10] = 48 h, 1 µM, compound concentration 1 uM, replicate 2
[11] = 48 h, 10 µM, compound concentration 10 uM, replicate 1
[12] = 48 h, 10 µM, compound concentration 10 uM, replicate 2

Compound: CC[C@@H](C)Nc1nc(C)nc2c(-c3ccc(OC)nc3C)c(C)nn12 [PEXACERFONT]
- Population Apoptotic (%) [1]: 33%
- Population Fragmented Nuclei (%) [1]: 7%
- Population Healthy Nuclei (%) [1]: 79%
- Population Hoechst High Intensity Objects (%) [1]: 6%
- Population Membrane Permeable-Phenotype (%) [1]: 0%
- Population Mitochondria Different-Phenotype (%) [1]: 45%
- Population Mitotic Cells (%) [1]: 66%
- Population Normal (%) [1]: 93%
- Population Pyknosed Nuclei (%) [1]: 13%
- Population Tubulin-Different-Phenotype (%) [1]: 34%
- Total Cell Count [1]: 399
- Population Apoptotic (%) [2]: 47%
- Population Fragmented Nuclei (%) [2]: 5%
- Population Healthy Nuclei (%) [2]: 82%
- Population Hoechst High Intensity Objects (%) [2]: 8%
- Population Mitochondria Different-Phenotype (%) [2]: 61%
- Population Mitotic Cells (%) [2]: 52%
- Population Normal (%) [2]: 91%
- Population Pyknosed Nuclei (%) [2]: 11%
- Population Tubulin-Different-Phenotype (%) [2]: 31%
- Total Cell Count [2]: 314
- Population Apoptotic (%) [3]: 38%
- Population Fragmented Nuclei (%) [3]: 6%
- Population Healthy Nuclei (%) [3]: 75%
- Population Hoechst High Intensity Objects (%) [3]: 8%
- Population Membrane Permeable-Phenotype (%) [3]: 0%
- Population Mitochondria Different-Phenotype (%) [3]: 59%
- Population Mitotic Cells (%) [3]: 61%
- Population Normal (%) [3]: 91%
- Population Pyknosed Nuclei (%) [3]: 17%
- Population Tubulin-Different-Phenotype (%) [3]: 54%
- Total Cell Count [3]: 451
- Population Apoptotic (%) [4]: 41%
- Population Fragmented Nuclei (%) [4]: 9%
- Population Healthy Nuclei (%) [4]: 74%
- Population Hoechst High Intensity Objects (%) [4]: 11%
- Population Membrane Permeable-Phenotype (%) [4]: 1%
- Population Mitochondria Different-Phenotype (%) [4]: 75%
- Population Mitotic Cells (%) [4]: 58%
- Population Normal (%) [4]: 88%
- Population Pyknosed Nuclei (%) [4]: 16%
- Population Tubulin-Different-Phenotype (%) [4]: 55%
- Total Cell Count [4]: 321
- Population Apoptotic (%) [5]: 24%
- Population Fragmented Nuclei (%) [5]: 8%
- Population Healthy Nuclei (%) [5]: 79%
- Population Hoechst High Intensity Objects (%) [5]: 3%
- Population Membrane Permeable-Phenotype (%) [5]: 0%
- Population Mitochondria Different-Phenotype (%) [5]: 26%
- Population Mitotic Cells (%) [5]: 75%
- Population Normal (%) [5]: 96%
- Population Pyknosed Nuclei (%) [5]: 11%
- Population Tubulin-Different-Phenotype (%) [5]: 21%
- Total Cell Count [5]: 508
- Population Apoptotic (%) [6]: 45%
- Population Fragmented Nuclei (%) [6]: 13%
- Population Healthy Nuclei (%) [6]: 76%
- Population Hoechst High Intensity Objects (%) [6]: 7%
- Population Mitochondria Different-Phenotype (%) [6]: 34%
- Population Mitotic Cells (%) [6]: 54%
- Population Normal (%) [6]: 92%
- Population Pyknosed Nuclei (%) [6]: 9%
- Population Tubulin-Different-Phenotype (%) [6]: 15%
- Total Cell Count [6]: 387
- Population Apoptotic (%) [7]: 37%
- Population Fragmented Nuclei (%) [7]: 6%
- Population Healthy Nuclei (%) [7]: 79%
- Population Hoechst High Intensity Objects (%) [7]: 7%
- Population Membrane Permeable-Phenotype (%) [7]: 1%
- Population Mitochondria Different-Phenotype (%) [7]: 46%
- Population Mitotic Cells (%) [7]: 62%
- Population Normal (%) [7]: 92%
- Population Pyknosed Nuclei (%) [7]: 14%
- Population Tubulin-Different-Phenotype (%) [7]: 52%
- Total Cell Count [7]: 612
- Population Apoptotic (%) [8]: 33%
- Population Fragmented Nuclei (%) [8]: 7%
- Population Healthy Nuclei (%) [8]: 78%
- Population Hoechst High Intensity Objects (%) [8]: 13%
- Population Membrane Permeable-Phenotype (%) [8]: 0%
- Population Mitochondria Different-Phenotype (%) [8]: 70%
- Population Mitotic Cells (%) [8]: 66%
- Population Normal (%) [8]: 86%
- Population Tubulin-Different-Phenotype (%) [8]: 48%
- Total Cell Count [8]: 371
- Population Apoptotic (%) [9]: 26%
- Population Fragmented Nuclei (%) [9]: 12%
- Population Healthy Nuclei (%) [9]: 80%
- Population Hoechst High Intensity Objects (%) [9]: 2%
- Population Membrane Permeable-Phenotype (%) [9]: 0%
- Population Mitochondria Different-Phenotype (%) [9]: 22%
- Population Mitotic Cells (%) [9]: 73%
- Population Normal (%) [9]: 97%
- Population Pyknosed Nuclei (%) [9]: 7%
- Population Tubulin-Different-Phenotype (%) [9]: 20%
- Total Cell Count [9]: 816
- Population Apoptotic (%) [10]: 41%
- Population Fragmented Nuclei (%) [10]: 10%
- Population Membrane Permeable-Phenotype (%) [10]: 1%
- Population Mitochondria Different-Phenotype (%) [10]: 27%
- Population Mitotic Cells (%) [10]: 58%
- Population Pyknosed Nuclei (%) [10]: 9%
- Population Tubulin-Different-Phenotype (%) [10]: 19%
- Total Cell Count [10]: 520
- Population Apoptotic (%) [11]: 40%
- Population Fragmented Nuclei (%) [11]: 13%
- Population Healthy Nuclei (%) [11]: 77%
- Population Hoechst High Intensity Objects (%) [11]: 7%
- Population Membrane Permeable-Phenotype (%) [11]: 1%
- Population Mitochondria Different-Phenotype (%) [11]: 45%
- Population Mitotic Cells (%) [11]: 59%
- Population Normal (%) [11]: 92%
- Population Pyknosed Nuclei (%) [11]: 9%
- Population Tubulin-Different-Phenotype (%) [11]: 38%
- Total Cell Count [11]: 692
- Population Fragmented Nuclei (%) [12]: 10%
- Population Healthy Nuclei (%) [12]: 72%
- Population Hoechst High Intensity Objects (%) [12]: 18%
- Population Membrane Permeable-Phenotype (%) [12]: 0%
- Population Mitochondria Different-Phenotype (%) [12]: 53%
- Population Mitotic Cells (%) [12]: 60%
- Population Normal (%) [12]: 81%
- Population Pyknosed Nuclei (%) [12]: 17%
- Population Tubulin-Different-Phenotype (%) [12]: 36%
- Total Cell Count [12]: 390
